Experimental data taken from PubChem BioAssay.
Results filed as inconclusive are left out.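 Rule for the calls, unless noted: active = inhibition over a set limit, the all-compound mean plus 3 SD, in both replicate runs; inconclusive = over that limit in just one replicate run; inactive = at or under that limit in both runs.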

Assays:
[1] = S. cerevisiae growth inhibition in permissive medium (OD615), pilot counter-assay for S. cerevisiae lifespan shortening project, permissive growth control (AID 705;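 active = growth inhibition above 25% in both replicates, a cutoff set 3 SD above the mean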); details: OD615, 24 h, at 10 µM, active compounds read high
Summary of the method: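 Material: engineered DeaD yeast; compound dosing: one dose 10 µM, DMSO 0.25% final; measure: yeast growth inhibition indicated by reduced 24 h OD615; detection: OD615 turbidity read; incubation: cells pre-grown 4 h, then 24 h compound exposure, 30 °C humidified; medium: permissive synthetic complete medium with raffinose and galactose carbon sources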

[2] = S. cerevisiae growth inhibition in restrictive medium, OD615, pilot screen, restrictive growth control, yeast lifespan reduction project (AID 706;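 active = growth inhibition above a set limit, 3 SD over mean compound inhibition, in both replicates, cut at about 43% in these data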;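 note: modified DeaD lifespan yeast strain shifted to restrictive glucose medium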); details: OD615, 48 h, at 10 µM, active compounds read high
Summary of the method: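 material = engineered S. cerevisiae DeaD strain | medium = glucose-based CSMM-D restrictive medium | times = 4 h pre-incubation, 48 h exposure at 30 °C | technique = OD615 absorbance reading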

[3] = doxorubicin toxicity protection in MRP-1 cells – H69AR cells, CellTiter-Glo, duplicate, MRP-1 activator project, pilot screen (AID 807;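 active = viability increase at or above a cutoff of the median across tested compounds plus 3 SD, cut at about 8.5% in these data, passing the limit was not always enough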;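 note: compound pretreatment 18-22 h then 72 h combined with doxorubicin; 0% = doxorubicin alone and 100% = vehicle without doxorubicin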); details: H69AR viability with doxorubicin, CellTiter-Glo luminescence; at 10 µM; active compounds read high
[4] = viability of HCT116 without oncogenic beta-catenin – human colon tumor cells, pilot screen (AID 823;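 active = cell viability at or below a set limit in both duplicate runs, the limit being the all-compound median minus 4 SD, cut at about 23% in these data, passing the limit was not always enough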;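 note: 0% = wells killed by 20 µM Hyamine and 100% = untreated DMSO cell wells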); details: HCT116 beta-catenin knockout viability, CellTiter-Glo, 60 h; at 10 µM; active compounds read low
[5] = viability of PTEN-null HCT116 cells – cell-based, HCT116 clonal line, CellTiter-Glo, pilot screen (AID 824;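 active = viability at or below 27.92% in each of two runs, the all-compound median minus 4 SD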;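 note: 0% = 20 µM Hyamine control and 100% = vehicle cell control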); details: HCT116 PTEN-deleted viability, 60 h, at 10 µM, active compounds read low
[6] = RAM pathway blockade in budding yeast – dse1pr::URA3 reporter, 5-FOA selection, pilot screen (AID 869);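 note: 0% = DMSO wells with no growth and 100% = 10 µM 1-NA-PP1 with full growth; RAM network block rescues cells from 5-FOA so hits raise OD615 growth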; details: S. cerevisiae dse1pr::URA3 5-FOA growth, OD615, 2 d; at 10 µM; active compounds read high; strain carries analog-sensitive mutant Cbk1 kinase
[7] = RAM signaling pathway blockade in yeast – S. cerevisiae, Pdr1DBD-CYC8 efflux-inhibited sensitized strain, primary screen (AID 1298;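 active = RAM network inhibition above 8.4% in each of two replicates, 3 SD over the compound average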;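 note: 0% = DMSO untreated cells without growth and 100% = 10 µM 1-NA-PP1 full growth; higher means more yeast growth rescued from 5-FOA killing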); details: S. cerevisiae cbk1-as DSE1-URA3 strain, 5-FOA growth OD615, 2 d; at 50 µM; active compounds read high

CCC1Oc2ccccc2N(CC(=O)NCCCN2CCOCC2)C1=O (configuration not stated)
inactive: growth inhibition [1] -2.59% | growth inhibition [2] 4.67% | viability increase [3] -1.49% | viability [4] 109% | viability [5] 105% | inhibition [6] 1.29% | RAM network inhibition [7] 0.62%

O=C(CN1C(=O)CSc2ncccc21)NCCN1CCOCC1
inactive: growth inhibition [1] 0.545% | growth inhibition [2] -1.25% | viability increase [3] -0.4% | viability [4] 106% | viability [5] 99.7% | inhibition [6] 2.09% | RAM network inhibition [7] 3.41%

CC(Cc1c[nH]c2ccccc12)NC(=O)C1CCCNC1=O (configuration not stated)
inactive: growth inhibition [1] -5.75% | growth inhibition [2] 8.45% | viability increase [3] -0.46% | viability [4] 99.4% | viability [5] 103% | inhibition [6] 1.27% | RAM network inhibition [7] 0.66%

COc1ccc(OCc2nnc3n2N=C(c2ccc(C)cc2)CS3)cc1
inactive: growth inhibition [1] -3.36% | growth inhibition [2] -2.56% | viability increase [3] 2.3% | viability [4] 95.4% | viability [5] 82.1% | inhibition [6] 1.57% | RAM network inhibition [7] 2.58%

CC/C(=C\C(=O)c1ccncc1)Nc1ccc(O)cc1
inactive: growth inhibition [1] -4.59% | growth inhibition [2] 8.96% | viability increase [3] -3.41% | viability [4] 92.8% | viability [5] 83.7% | inhibition [6] 1.58% | RAM network inhibition [7] 2.31%

O=C(Cc1c(C(=O)O)[nH]c2ccccc12)NC1CCN(Cc2ccccc2)CC1
inactive: growth inhibition [1] -9.14% | growth inhibition [2] -14.9% | viability increase [3] 0.24% | viability [4] 102% | viability [5] 99.8% | inhibition [6] 1.6% | RAM network inhibition [7] -1.14%

CCCCOc1ccc(-c2nc(-c3cccnc3)no2)cc1
inactive: growth inhibition [1] -3.21% | growth inhibition [2] 4.81% | viability increase [3] 4.19% | viability [4] 68.4% | viability [5] 82.9% | inhibition [6] 0.07% | RAM network inhibition [7] 2.29%

Cn1c(=O)c2cc(S(=O)(=O)NC(Cc3ccccc3)C(=O)NCc3ccco3)ccc2n(C)c1=O (configuration not stated)
inactive: growth inhibition [1] -16.4% | growth inhibition [2] -11.4% | viability increase [3] -4.79% | viability [4] 101% | viability [5] 92% | inhibition [6] 2.81% | RAM network inhibition [7] 4.39%

O=C(O)CN1C(=O)C2C3C=CC(C3)C2C1=O (configuration not stated)
inactive: growth inhibition [1] -14.3% | growth inhibition [2] -14.5% | viability increase [3] 0.28% | viability [4] 102% | viability [5] 88% | inhibition [6] 1.61% | RAM network inhibition [7] 2.2%

N#CCC(=O)Nc1ccccc1C(=O)O
inactive: growth inhibition [1] -4.9% | growth inhibition [2] 0.025% | viability increase [3] -2.8% | viability [4] 94.8% | viability [5] 97% | inhibition [6] 0.695% | RAM network inhibition [7] -0.92%

O=C(O)CC(NC(=O)OCc1ccccc1)c1ccccc1 (configuration not stated)
inactive: growth inhibition [1] 2.56% | growth inhibition [2] -5.79% | viability increase [3] -1.78% | viability [4] 91.7% | viability [5] 96.5% | inhibition [6] 1.17% | RAM network inhibition [7] -0.33%

O=C1C(Cl)=C(NCC2CCCO2)C(=O)N1C1CCCCC1 (configuration not stated)
inactive: growth inhibition [1] -2.76% | growth inhibition [2] 8.66% | viability increase [3] -3.97% | viability [4] 88.3% | viability [5] 90.2% | inhibition [6] 1.46% | RAM network inhibition [7] 5.88%

COCCOC(=O)C1=C(C)NC2=C(C(=O)CCC2)C1c1cc2c(cc1Br)OCO2 (configuration not stated)
inactive: growth inhibition [1] -18.1% | growth inhibition [2] -17% | viability increase [3] -0.03% | viability [4] 92.4% | viability [5] 102% | inhibition [6] 1.16% | RAM network inhibition [7] 5.69%

CCn1cc(C(=O)N2CCCC2)c(=O)c2cc(S(=O)(=O)N(C)C)ccc21
inactive: growth inhibition [1] -3.43% | growth inhibition [2] 6.6% | viability increase [3] 0.77% | viability [4] 106% | viability [5] 101% | inhibition [6] 0.825% | RAM network inhibition [7] 3.02%

CCn1c(CCC(=O)Nc2cc(F)ccc2C)nc2cc(S(=O)(=O)N(C)C)ccc21
inactive: growth inhibition [1] -6.57% | growth inhibition [2] -1.81% | viability increase [3] -0.38% | viability [4] 99.5% | viability [5] 97.1% | inhibition [6] 2.07% | RAM network inhibition [7] 6.18%

COc1cccc(NC(=O)Cn2cnc3sc(C)c(S(=O)(=O)N4CCN(C)CC4)c3c2=O)c1
inactive: growth inhibition [1] -17.7% | growth inhibition [2] -24.1% | viability increase [3] -1.93% | viability [4] 89% | viability [5] 83.2% | inhibition [6] 1.76% | RAM network inhibition [7] 1.09%

Cc1c(C(=O)O)oc2ccc(S(=O)(=O)N3CCCCC3C(=O)O)cc12 (configuration not stated)
inactive: growth inhibition [1] 4.47% | growth inhibition [2] -3.15% | viability increase [3] -0.18% | viability [4] 97.1% | viability [5] 101% | inhibition [6] 1.12% | RAM network inhibition [7] 5.52%

Nc1cc(N)nc(SCCOc2ccccc2)n1
inactive: growth inhibition [1] -4.79% | growth inhibition [2] -0.825% | viability increase [3] 0.93% | viability [4] 106% | viability [5] 106% | inhibition [6] 2.26% | RAM network inhibition [7] 2.17%

O=C(NCCc1ccccc1)C1CCN(C(=O)c2sccc2-n2cccc2)CC1
inactive: growth inhibition [1] -0.295% | growth inhibition [2] -8.75% | viability increase [3] -1.15% | viability [4] 101% | viability [5] 93.8% | inhibition [6] 3.48% | RAM network inhibition [7] 4%

CCOc1ccc(C2CC(c3cccc(C)c3)n3nc(N)nc3N2)cc1 (configuration not stated)
inactive: growth inhibition [1] 2.79% | growth inhibition [2] 11.8% | viability increase [3] -0.49% | viability [4] 91.7% | viability [5] 83.2% | inhibition [6] 1.02% | RAM network inhibition [7] 2.03%

O=C(Nc1ccccc1)N1CCN(Cc2ccc3c(c2)OCO3)CC1
inactive: growth inhibition [1] 5.22% | growth inhibition [2] -15.8% | viability increase [3] -1.15% | viability [4] 101% | viability [5] 96.8% | inhibition [6] 1.25% | RAM network inhibition [7] 2.76%

COc1ccc(OC)c(NC(=O)Cn2cnc3c(cnn3-c3ccccc3)c2=O)c1
inactive: growth inhibition [1] 3.69% | growth inhibition [2] 7.43% | viability increase [3] -0.9% | viability [4] 98% | viability [5] 94.2% | inhibition [6] 1.27% | RAM network inhibition [7] 0.95%

COc1ccccc1N1CCN(c2nc(N)c(C#N)c(CC#N)c2C#N)CC1
inactive: growth inhibition [1] -1.4% | growth inhibition [2] -0.44% | viability increase [3] 2.45% | viability [4] 96.7% | viability [5] 86.3% | inhibition [6] 1.54% | RAM network inhibition [7] 3.57%

CSc1nnc2n(-c3ccc(C)cc3)c(=O)c3c4c(sc3n12)COC(C(C)C)C4 (configuration not stated)
inactive: growth inhibition [1] -18.2% | growth inhibition [2] -3.12% | viability increase [3] -4.07% | viability [4] 37.3% | viability [5] 31.6% | inhibition [6] -0.285% | RAM network inhibition [7] 7.91%

CC(C)c1nnc(NC(=O)c2cccs2)s1
inactive: growth inhibition [1] -15% | growth inhibition [2] -8.46% | viability increase [3] 0.84% | viability [4] 95.5% | viability [5] 86.4% | inhibition [6] 1.23% | RAM network inhibition [7] 6.85%

N#CCc1nc2n(n1)Cc1ccccc1-2
inactive: growth inhibition [1] -6.24% | growth inhibition [2] -25.7% | viability increase [3] 0.02% | viability [4] 105% | viability [5] 96.8% | inhibition [6] 3.54% | RAM network inhibition [7] 2.06%

O=C(NCc1cccs1)c1ccccc1F
inactive: growth inhibition [1] -9.19% | growth inhibition [2] -7.24% | viability increase [3] -0.25% | viability [4] 94.2% | viability [5] 88.9% | inhibition [6] 0.385% | RAM network inhibition [7] 1.34%

CCN1CCN(C(=O)c2cc3c(-c4ccc(Cl)cc4)nn(C)c3s2)CC1
inactive: growth inhibition [1] -4.23% | growth inhibition [2] 16% | viability increase [3] -7.68% | viability [4] 38.5% | viability [5] 52.7% | inhibition [6] 2.21% | RAM network inhibition [7] 1.3%

CCN1C(=O)c2ccccc2S(=O)c2ccc(C(=O)NCCCN3CCCC3=O)cc21 (configuration not stated)
inactive: growth inhibition [1] -7.88% | growth inhibition [2] -6.62% | viability increase [3] -3.1% | viability [4] 97.5% | viability [5] 87.7% | inhibition [6] 0.64% | RAM network inhibition [7] -1.15%

CC1CCCN(C(=O)C(Cc2ccccc2)n2cccc2)C1 (configuration not stated)
inactive: growth inhibition [1] -11.8% | growth inhibition [2] -13% | viability increase [3] -3.01% | viability [4] 87.3% | viability [5] 88.4% | inhibition [6] 2% | RAM network inhibition [7] 0.97%

COc1cccc(-c2nc3cc(C)ccc3o2)c1
inactive: growth inhibition [1] -5.93% | growth inhibition [2] 0.415% | viability increase [3] -4.74% | viability [4] 87.2% | viability [5] 75.4% | inhibition [6] 1.08% | RAM network inhibition [7] 4.09%

CCOC(=O)/C(C#N)=C1/C=Nc2ccccc2N1
inactive: growth inhibition [1] -4.26% | growth inhibition [2] -1.09% | viability increase [3] -1.54% | viability [4] 103% | viability [5] 89.8% | inhibition [6] -0.42% | RAM network inhibition [7] 0.25%

CCN(CC)S(=O)(=O)c1cc(C(=O)Oc2ccccc2OC)ccc1OC
inactive: growth inhibition [1] 4.58% | growth inhibition [2] 2.38% | viability increase [3] -0.11% | viability [4] 86.1% | viability [5] 85.6% | inhibition [6] 1.38% | RAM network inhibition [7] 3.93%

S=c1[nH]nc(CSc2nc3ccccc3s2)o1
inactive: growth inhibition [1] -1.19% | growth inhibition [2] 16.7% | viability increase [3] -4.34% | viability [4] 93.8% | viability [5] 99.1% | inhibition [6] 0.95% | RAM network inhibition [7] 0.83%

CCOc1ccc(OCC)c(Nc2cc(C)nc3nc(C)nn23)c1
inactive: growth inhibition [1] -13.3% | growth inhibition [2] -2.15% | viability increase [3] -6.5% | viability [4] 53.1% | viability [5] 46.6% | inhibition [6] 0.055% | RAM network inhibition [7] 6.18%

O=C(Cc1cccs1)N(Cc1ccco1)C1(C(=O)NC2CCCC2)CCCCC1
inactive: growth inhibition [1] -6.91% | growth inhibition [2] -9.26% | viability increase [3] -5.17% | viability [4] 66.5% | viability [5] 67.1% | inhibition [6] 0.86% | RAM network inhibition [7] 6.21%
